Active and inactive are the calls of the source. The calls are words filed in the database; no cut-off is given here.
Experiments:
Quadruplex DNA [1] = test: Binding affinity to mito 0.5-16 G4 DNA (unknown origin) assessed as dissociation constant measured upto 150 secs by isothermal titration calorimetry assay; type: nucleic-acid assay
HCT-116 [2] = test: Downregulation of ND4 mRNA level in human HCT-116 cells at 0 to 4 uM measured after 48 hrs by qRT-PCR analysis; type: functional, cell-based; conditions: dose 0-4 µM
Quadruplex DNA [3] = test: Binding affinity to mito 78 G4 DNA (unknown origin) assessed as dissociation constant measured upto 150 secs by isothermal titration calorimetry assay; type: nucleic-acid assay
HCT-116 [4] = test: Antitumor activity against human HCT-116 cells xenografted in Balb/c nude mouse model assessed as reduction in tumor weight at 5 mg/kg, iv administered every two days for 16 days relative to control; type: functional; design: scale not given: the % may be the effect or the level left; conditions: time 16 day
In short: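 Male Balb/c nude mice carrying HCT116 xenografts, 6 per group. Dosing was intravenous every two days at 5 mg/kg, with a PBS-injected control group. Body weight and tumour growth were tracked. Tumours were excised and weighed after 16 days.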

HCT-116 [5] = test: Downregulation of CYTB protein level in human HCT-116 cells at upto 4 uM incubated for 48 hrs by Western blot analysis; type: functional, cell-based
Quadruplex DNA [6] = test: Binding affinity to Mito 0.5-15 G4 DNA (unknown origin) assessed as change in melting temperature at 5 uM by circular dichroism spectroscopic analysis; type: nucleic-acid assay
DNA [7] = test: Binding affinity to SS19 DNA (non-G4 DNA) (unknown origin) assessed as increase in CD signal at 5 uM by circular dichroism spectroscopic analysis; type: nucleic-acid assay
[8] = Toxicity in BALB/c nude mouse assessed as change in red blood cell count at 5 mg/kg, iv administered every two days for 16 days; type: organism-based; conditions: in vivo, 384 h, time 16 day
In short: (§1)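 HCT116 xenograft-bearing male Balb/c nude mice (6/group) dosed iv at 5 mg/kg every two days or with PBS. Whole blood collected at sacrifice on day 16 for hematology parameters.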

[9] = Antiproliferative activity against human BJ cells measured after 48 hrs by MTT assay; type: toxicity, cell-based; conditions: BJ cells
In short: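 Cells exposed to the ligands for 48 h. Viability was read by MTT, and the IC50 was derived from the response.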

HFF-1 [10] = test: Induction of morphological changes in human HFF-1 cells at 4 uM by microscopy based analysis; type: functional, cell-based
In short: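 HCT116 and HFF1 cells treated with ligand at 4 uM alongside untreated controls. Morphology examined by microscopy at 100x.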

[11] = Toxicity in BALB/c nude mouse assessed as effect on spleen at 5 mg/kg, iv measured after 16 hrs post injection by H and E staining based analysis; type: organism-based; conditions: in vivo
HCT-116 [12] = test: Downregulation of ATP6 mRNA level in human HCT-116 cells at 0 to 4 uM measured after 48 hrs by qRT-PCR analysis; type: functional, cell-based; conditions: dose 0-4 µM
Quadruplex DNA [13] = test: Binding affinity to mito 81 G4 DNA (unknown origin) assessed as increase in fluorescence intensity by fluorescence spectrophotometric analysis; type: nucleic-acid assay
In short: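 Fluorescence titration in buffer. Ligand at 5 uM mixed with 20 uM pre-annealed DNA (95 °C for 10 min, slow cooling). Emission collected at 550-800 nm and monitored at 650 nm. Result reported as fold enhancement F/F0 over ligand alone.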

HCT-116 [14] = test: Downregulation of ATP8 protein level in human HCT-116 cells at upto 4 uM incubated for 48 hrs by Western blot analysis; type: functional, cell-based
HCT-116 [15] = test: Downregulation of ND4L mRNA level in human HCT-116 cells at 0 to 4 uM measured after 48 hrs by qRT-PCR analysis; type: functional, cell-based; conditions: dose 0-4 µM
Quadruplex DNA [16] = test: Binding affinity to Mito 55 G4 DNA (unknown origin) assessed as change in melting temperature at 5 uM by circular dichroism spectroscopic analysis; type: nucleic-acid assay
[17] = Toxicity in BALB/c nude mouse assessed as effect on liver at 5 mg/kg, iv measured after 16 hrs post injection by H and E staining based analysis; type: organism-based; conditions: in vivo
HCT-116 [18] = test: Induction of DNA damage in human HCT-116 assessed as increase in gammaH2AX level at upto 4 uM incubated for 72 hrs in presence of MitoTEMPOL by Western blot analysis; type: functional, cell-based
Quadruplex DNA [19] = test: Binding affinity to mito 0.5-16 G4 DNA (unknown origin) assessed as dissociation constant measured upto 450 secs by surface plasmon resonance assay; type: nucleic-acid assay
In short: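 Surface plasmon resonance in buffer at 25 °C. Four G4-mtDNAs (Mito 78, Mito 55, Mito 29, Mito 0.5-16) and the hairpin HP19 served as substrates. Kd was derived from the sensorgrams.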

HCT-116 [20] = test: Downregulation of ND5 mRNA level in human HCT-116 cells at 0 to 4 uM measured after 48 hrs by qRT-PCR analysis; type: functional, cell-based; conditions: dose 0-4 µM
[21] = Toxicity in BALB/c nude mouse assessed as change in mean red blood cell volume at 5 mg/kg, iv administered every two days for 16 days; type: organism-based; conditions: in vivo, 384 h, time 16 day; in short: as §1
DNA [22] = test: Binding affinity to HP19 DNA (non-G4 DNA) (unknown origin) assessed as increase in CD signal at 5 uM by circular dichroism spectroscopic analysis; type: nucleic-acid assay
[23] = Drug localization in human HCT-116 cells transfected with Cy5-mito 0.5-16 G4 DNA at 4 uM incubated for 1 hr by hoechst33342 staining based analysis; type: ADME, cell-based; conditions: hct-116, 1 h
In short: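 HCT116 cells transfected with Cy5-labelled DNA (excitation 635 nm) for 24 h. Ligand 4 uM added for 1 h, then Hoechst33342 1 uM for 30 min. Colocalization of ligand with Cy5 quantified by Pearson r from confocal images.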

[24] = Drug localization in human HCT-116 cells by measuring red foci at 4 uM incubated for 1 hr in presence of cyclosporin A by hoechst33342 staining based analysis; type: ADME, cell-based; conditions: hct-116, 1 h
In short: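 Pretreatment of live HCT116 cells: FCCP 1 uM for 20 min, cyclosporin A 1 uM for 24 h, DMOG 100 uM for 24 h, or MitoPDS at several concentrations for 3 h (applied after dye loading). Cells loaded with ligand 4 uM (excitation 488 nm) for 1 h and Hoechst33342 1 uM for 30 min. Red foci counted by confocal imaging in 100 cells. Mean ± SEM, t test.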

HFF-1 [25] = test: Downregulation of ND5 mRNA level in human HFF-1 cells at 0 to 4 uM measured after 48 hrs by qRT-PCR analysis; type: functional, cell-based; conditions: dose 0-4 µM
[26] = Drug localization in mitochondria of living human HCT-116 cells assessed as colocalization at 4 uM incubated for 1 hr by Mito-tracker deep red staining based analysis; type: ADME; conditions: hct-116, 1 h
HCT-116 [27] = test: Downregulation of COX2 protein level in human HCT-116 cells at upto 4 uM incubated for 48 hrs by Western blot analysis; type: functional, cell-based
[28] = Drug localization in human HCT-116 cells by measuring red foci at 4 uM incubated for 1 hr in presence of DNA I by hoechst33342 staining based analysis; type: ADME, cell-based; conditions: hct-116, 1 h
In short: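 Live HCT116 cells loaded with ligand 4 uM for 1 h and Hoechst33342 1 uM for 30 min, then fixed. Fixed cells digested with 200 units DNase I or RNase A for 3 h. Red foci imaged by confocal microscopy in 100 cells. Mean ± SEM, t test.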

HCT-116 [29] = test: Downregulation of ND3 protein level in human HCT-116 cells at upto 4 uM incubated for 48 hrs by Western blot analysis; type: functional, cell-based

- Kd (Quadruplex DNA [1]): 60 nM
- Kd (Quadruplex DNA [3]): 60 nM
- ΔTm (Quadruplex DNA [6]): 3.6 °C
- Activity (DNA [7]): inactive
- Activity (Quadruplex DNA [13]): Active
- ΔTm (Quadruplex DNA [16]): 3.6 °C
- Kd (Quadruplex DNA [19]): 290 nM
- Activity (DNA [22]): inactive
- Drug uptake [23]: Active
- Drug uptake [24]: Active
- Drug uptake [26]: Active
- Drug uptake [28]: Not Active
SMILES: C(=C\c1ccc2ccccc2[n+]1CCCCCCCC[n+]1c(/C=C/c2ccc(N3CCCCC3)cc2)ccc2ccccc21)/c1ccc(N2CCCCC2)cc1.[I-].[I-]
- Activity (HCT-116 [2]): Active
- Activity (HCT-116 [4]): 70%
- Activity (HCT-116 [5]): Active
- Activity [8]: Non-Toxic
- IC50 at 48 h [9]: > 40 µM
- Activity (HFF-1 [10]): Active
- Activity [11]: Non-Toxic
- Activity (HCT-116 [12]): Active
- Activity (HCT-116 [14]): Active
- Activity (HCT-116 [15]): Active
- Activity [17]: Non-Toxic
- Activity (HCT-116 [18]): inactive
- Activity (HCT-116 [20]): Active
- Activity [21]: Non-Toxic
- Activity (HFF-1 [25]): Active
- Activity (HCT-116 [27]): Active
- Activity (HCT-116 [29]): Active

Reference: ChEMBL document CHEMBL5506013, “Mitochondria-Selective Dicationic Small-Molecule Ligand Targeting G-Quadruplex Structures for Human Colorectal Cancer Therapy” (J Med Chem, 2024)
